Screening data deposited in PubChem by The Scripps Research Institute Molecular Screening Center.
A selection: hits, their analogues and other compounds. The true share with any hit is near 4.7%.
AHR act: activators of human aryl hydrocarbon receptor; P35869; AHR-responsive luciferase reporter cells, luminescence; activation, % at 5 µM; 320,000 compounds, 2.5% hits; AID 2796; in the data active = activation above about 47%
Target sequence (P35869 whole entry, looked up): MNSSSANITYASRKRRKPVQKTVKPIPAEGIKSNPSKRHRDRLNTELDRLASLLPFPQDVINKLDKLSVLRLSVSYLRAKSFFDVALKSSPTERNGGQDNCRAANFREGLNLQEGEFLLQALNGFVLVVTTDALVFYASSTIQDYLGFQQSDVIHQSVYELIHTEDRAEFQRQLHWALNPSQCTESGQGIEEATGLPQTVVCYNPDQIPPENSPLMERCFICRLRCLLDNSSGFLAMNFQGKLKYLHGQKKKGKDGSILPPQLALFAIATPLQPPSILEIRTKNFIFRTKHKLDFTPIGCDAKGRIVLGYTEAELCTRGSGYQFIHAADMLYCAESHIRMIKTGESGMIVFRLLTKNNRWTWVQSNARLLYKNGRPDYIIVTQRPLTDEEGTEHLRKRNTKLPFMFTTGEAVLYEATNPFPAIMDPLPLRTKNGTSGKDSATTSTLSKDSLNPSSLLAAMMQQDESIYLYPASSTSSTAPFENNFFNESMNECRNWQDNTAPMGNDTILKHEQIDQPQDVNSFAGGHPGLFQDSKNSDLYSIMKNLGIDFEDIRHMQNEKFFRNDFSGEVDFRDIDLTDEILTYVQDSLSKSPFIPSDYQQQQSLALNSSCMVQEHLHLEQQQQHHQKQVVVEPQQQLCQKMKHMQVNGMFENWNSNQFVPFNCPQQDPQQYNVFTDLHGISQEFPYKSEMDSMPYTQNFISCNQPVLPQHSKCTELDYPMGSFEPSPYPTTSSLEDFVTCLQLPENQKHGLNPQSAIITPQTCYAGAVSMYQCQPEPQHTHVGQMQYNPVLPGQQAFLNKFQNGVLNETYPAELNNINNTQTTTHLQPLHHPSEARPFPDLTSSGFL
MC4R antagonist: antagonists of human melanocortin 4 receptor (MC4R) | inhibition, % at 6.5 µM | P32245 | MC4R-expressing cells, MTII-stimulated cAMP, LANCE TR-FRET | 360,000 compounds, 0.48% hits;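 active = inhibition above its plate's cutoff, the mean of tested wells on that plate plus 3 SD, cut at about 29% in these data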
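material = U2OS cells stably expressing human melanocortin 4 receptor (MC4R) | also added = Melanotan II challenge | dosing = single nominal compound dose of 6.5 µM | detection = TR-FRET with Eu-cAMP and labeled anti-cAMP, 671 nm | replication = singlicate | timing = compound 30 min, challenge 1 h, detection 1 h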
GAA850 FXN act: activators of GAA850 frataxin (FXN) promoter; HEK293 lucGAA850 FXN promoter luciferase reporter, 24 h; percent of 10 µM SAHA response; activation, % at 6 µM; 360,000 compounds, 0.56% hits; AID 540364;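 active = activation above the average of all compounds screened plus 3 SD, cutoff fixed separately per campaign, cut at about 7.5% in these data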
MC4R ag barr: activates human MC4R beta-arrestin recruitment; U2OS MC4R beta-arrestin complementation, luminescence; percent of melanotan II response, DMSO zero; activation, % at 8.9 µM; 360,000 compounds, 0.98% hits;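 active = activation above a per-plate cutoff, the mean activation of sample wells on that plate plus 3 SD, cut at about 8% in these data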
HTR2A ag: agonists of mouse serotonin 5-HT2A receptor (HTR2A); P35363; 360,000 compounds, 0.66% hits; activation, % at 7.6 µM; CHO-K1 mHTR2A beta-arrestin complementation, luminescence; percent of 30 µM serotonin response;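 active = activation above a run cutoff, the mean activation of all tested compounds plus 3 SD, cut at about 14% in these data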
AHR act confirm: confirmation of human aryl hydrocarbon receptor activators. shares compounds with AHR act. human cells, AHR-responsive luciferase reporter, luminescence. activation, % at 9 µM. 2,300 compounds, 87% hits; in the data active = activation above about 49%;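 also: HepG2 hepatoma cells carrying a DRE-driven firefly luciferase reporter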
PXR act counter: counter-screen for AHR activators: human PXR activators; AID 434939; 2,300 compounds, 88% hits; shares compounds with AHR act; cell-based PXR reporter, luciferase luminescence; activation, % at 11.6 µM; in the data active = activation above about 11%;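 also: human hepatoma DPX-2 cells expressing full-length human PXR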
A number is an active result; i = inactive; nt = not tested or not shown.

SMILES | AHR act | MC4R antagonist | GAA850 FXN act | MC4R ag barr | HTR2A ag | AHR act confirm | PXR act counter
COc1ccc(-c2[nH]c(-c3ccc(C)cc3)nc2SCC(=O)NCc2ccco2)cc1OC | 121 | i | i | i | i | 85 | 12
O=C(NCCC(F)(F)F)c1cccc2c(-c3ccc(F)c(F)c3)coc12 | nt | i | i | i | i | nt | nt
CC(=O)Nc1c(C(=O)c2ccc(F)cc2)oc2ccccc12 | 154.7 | i | i | i | i | 125.7 | 39.3
c1cc(CSc2nnc(-c3ccc4c(c3)OCO4)o2)ccn1 | 88 | i | i | i | i | 52 | 24
Cc1nn(-c2ccc(Cl)cc2)c2[nH]c(=O)c(CNCc3ccc4c(c3)OCO4)cc12 | 88 | i | i | i | i | 83 | 36
Cc1cccc2cc(C#N)c(NCCCn3ccnc3)nc12 | 92 | i | i | i | i | 67 | 33
CCOc1cc(N)c(Cl)cc1C(=O)NCC1CN(Cc2ccc(F)cc2)CCO1 (stereo not given) | 90 | i | i | i | i | 63 | 181
CC(C)(C)OC(=O)C[C@H]1C/C=C\C[C@H](CC(=O)NCCO)C(=O)NCCOC1=O | i | i | i | i | i | nt | nt
COC(=O)c1[nH]c2ccccc2c1NC(=O)Oc1ccccc1 | 95 | i | i | i | i | 48 | 19
COc1ccnc(CS(=O)c2nc3cc(OC(F)F)ccc3[nH]2)c1OC (stereo not given) | i | nt | nt | nt | nt | nt | nt
O=C(O)C1Cc2c([nH]c3ccccc23)C(c2ccc3c(c2)OCO3)N1 (stereo not given) | 90 | i | i | i | i | 73 | 12
COc1ccc(-c2cn3cc(C)ccc3n2)cc1OC | i | i | i | i | i | nt | nt
O=C(Nc1cccc2nsnc12)c1ccc2c(c1)OCO2 | 118 | i | i | i | i | 127 | 30
COc1cccc(NC(=O)c2ccc3c(c2)OCO3)c1 | 134 | i | i | i | i | i | 26
Cc1cc(NCCCn2ccnc2)n2c(nc3ccccc32)c1C#N | 104 | i | i | i | i | 79 | 16
COc1ccc2c(c1OC)C(=O)N(c1nccs1)C2 | 82 | i | i | i | i | 148 | 17
COCc1cc(C)nc2sc(C(=O)Nc3ccccc3F)c(N)c12 | i | i | i | i | i | nt | nt
Cc1ccc(NC(=O)/C=C/C(=O)O)c(NC(=O)c2ccccc2)c1 | i | i | i | i | i | nt | nt
C=CCn1c(SCC(=O)N2CCC(C)CC2)nc2c([nH]c3ccccc32)c1=O | nt | i | i | i | i | nt | nt
O=C1c2ccccc2S(=O)(=O)c2cc(N3CCc4ccccc4C3)ccc21 | i | nt | nt | nt | nt | nt | nt
CC(C)(C)NC(=S)N/N=C/c1c(Cl)cccc1Cl | 103 | i | i | i | i | i | 131
O=C1c2ccccc2-c2nc3ccccc3nc21 | 115 | i | i | i | i | 149 | nt
Cc1cnc(-c2nc3ccccc3n2C(C(=O)NC(C)(C)C)c2ccncc2)cn1 (stereo not given) | nt | nt | nt | nt | i | nt | nt
COc1cc(CCC(=O)OCC(=O)Nc2cc(S(=O)(=O)N3CCOCC3)ccc2Cl)cc(OC)c1OC | nt | i | i | i | i | nt | nt
COC(=O)C[C@@H]1CC[C@@H](NC(=O)Nc2cc(F)ccc2F)[C@@H](CO)O1 | nt | nt | nt | nt | i | nt | nt
SMILES | AHR act | MC4R antagonist | GAA850 FXN act | MC4R ag barr | HTR2A ag | AHR act confirm | PXR act counter
CCC1N=C(SC)NC(C)=C1C(=O)c1ccccc1 (stereo not given) | i | i | i | i | i | nt | nt
CCc1ccc(N2CC(C(=O)N3CCN(S(=O)(=O)c4cccc(F)c4)CC3)CC2=O)cc1 (stereo not given) | nt | i | i | i | i | nt | nt
Cn1nc(C(=O)Nc2ccc3c(c2)OCO3)c2ccccc2c1=O | 123 | i | i | i | i | 107 | i
Cc1c(=O)n(OCc2ccccc2)c2ccccc2[n+]1[O-] | 176.9 | i | i | i | i | 200.8 | 47.2
O=c1sc2ccccc2n1CCOc1ccccc1 | 109 | i | i | i | i | 123 | 30
Cc1cc(Cl)ccc1OCCCC(=O)N1CCOCC1 | i | i | i | i | i | nt | nt
CCOC(=O)c1cc2cc(OCc3ccccc3)ccc2nc1C | i | i | i | i | i | nt | nt
O=C(Nc1ccc2c(c1)CCC2)c1cc2ccccc2o1 | i | i | i | i | i | nt | nt
COc1ccccc1Nc1nc2ccccc2[nH]1 | 119 | i | i | i | i | 63 | 35
C#CCOCCOCCOCCNc1nc(N2CCN(C(=O)[C@H](CCCCN)n3cc([C@@H](N)CO)nn3)CC2)nc(N2CCN(C(=O)[C@H](CCCCN)n3cc([C@@H](N)CC(C)C)nn3)CC2)n1 | i | i | i | i | i | nt | nt
Cc1cccc(OCCn2c(=S)[nH]c3ccccc32)c1 | 81 | i | i | i | i | 90 | 74
COc1ccc(NC(=O)COC(=O)CNS(=O)(=O)c2ccc(C)cc2)c(OC)c1 | i | i | i | i | i | nt | nt
COC(=O)[C@H](CC(C)C)NC(=O)CC[C@H]1O[C@@H](n2cc(C)c(=O)[nH]c2=O)C[C@@H]1O | nt | nt | nt | nt | i | nt | nt
S=c1[nH]c2ccccc2n1CCOc1ccccc1 | 96 | i | i | i | i | 102 | 77
Cc1nc(-c2ccccn2)sc1C(=O)Nc1ccc(F)cc1F | 95 | i | i | i | i | i | 26
O=c1[nH][nH]c(=O)c2c1[nH]c(=S)n2Cc1ccccc1 | nt | i | i | i | i | nt | nt
OC[C@H]1O[C@@H](n2cnc3c(Nc4ccccc4)ncnc32)[C@H](O)[C@@H]1O | i | i | i | i | i | nt | nt
CCn1c(C)c(C(C)=O)c(N2CCN(c3ccc(OC)cc3)CC2)nc1=S | 86 | i | i | i | i | i | 26
COc1cc(C(=O)NC2CCN(CC(=O)Nc3cccc(C)c3C)CC2)cc(OC)c1OC | i | i | i | i | i | nt | nt
O=C(Cn1nc(CNc2ccc(Cl)cc2)[n+]2c1CCCCC2)c1ccc(Br)cc1 | 100 | i | i | i | i | i | 24
Cc1ccccc1-c1nc(-c2cccnc2)no1 | 107 | i | i | i | i | 105 | nt
COc1ccc(NC(=O)CSc2nnnn2C2CC2)cc1S(=O)(=O)N1CCOCC1 | i | i | i | i | i | nt | nt
N#Cc1c(Cc2cccc3ccccc23)nn(CCO)c1N | i | i | i | i | i | nt | nt
CCOc1ccccc1Nc1nc(-c2sc(C)nc2C)cs1 | i | i | i | i | i | nt | nt
Oc1[nH]c2ccc(Br)cc2c1N=NC(=S)NCC1CCCO1 (stereo not given) | 104 | i | i | i | i | 72 | 23
COc1ccc(NC(=O)C2CCN(S(=O)(=O)c3ccc(Cl)c(C(F)(F)F)c3)CC2)cn1 | nt | i | i | i | i | nt | nt
Cc1cccc(NC(=O)CSc2nc(=O)n(CCCN3CCOCC3)c3c2CCCC3)c1 | i | i | i | i | i | nt | nt
Cn1cc(/C=N\NC(=O)c2cccs2)c2ccccc21 | 148.8 | i | i | i | i | 109.5 | 21.1
C=CCn1c(=N)n(CC(=O)c2cccc([N+](=O)[O-])c2)c2ccccc21 | 85 | i | i | i | i | 128 | 58
CC(=O)Nc1cccc2c1C(=O)N(c1ccc(C)cc1)C2=O | 99 | i | i | i | i | 99 | nt
